Screening results from PubChem BioAssay.
TDP2 inh = human TDP2 enzyme inhibitors, primary screen, biochemical, epi absorbance, recombinant enzyme. Tyrosyl-DNA phosphodiesterase 2 (Homo sapiens), O95551. T5PNP hydrolysis, p-nitrophenol absorbance 415 nm. 0.34% of 370,000 active. inhibition, % at 12.8 µM;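 active = inhibition above the mean of all tested compounds plus 3 SD, set per campaign, cut at about 25% in these data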;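 also: 0% = DMSO with enzyme and 100% = buffer with substrate but no TDP2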
Target sequence (O95551 whole entry, looked up): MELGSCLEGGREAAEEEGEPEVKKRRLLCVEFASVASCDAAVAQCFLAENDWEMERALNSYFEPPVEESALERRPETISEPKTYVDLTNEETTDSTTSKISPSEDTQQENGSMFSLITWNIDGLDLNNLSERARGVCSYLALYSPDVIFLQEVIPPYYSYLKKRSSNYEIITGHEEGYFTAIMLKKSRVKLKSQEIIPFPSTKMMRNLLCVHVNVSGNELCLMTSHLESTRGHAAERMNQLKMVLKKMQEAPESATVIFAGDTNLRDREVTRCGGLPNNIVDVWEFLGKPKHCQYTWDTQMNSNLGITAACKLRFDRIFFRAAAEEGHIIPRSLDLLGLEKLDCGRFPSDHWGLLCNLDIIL
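Incubation: 2 h at 37 °C; Test system: recombinant human TDP2; Quantity: enzyme 120 nM; Read-out basis: percent inhibition; Medium: 50 mM Tris-HCl pH 7.5 with Mg2+, KCl, DTT, BSA; Repeats: single replicate; Compound: 12.8 µM single point, 1% DMSO; Signal: epi absorbance; Reagent: 5 mM T5PNP chromogenic substrate; Benchmarks: no-enzyme high, DMSO-plus-enzyme low.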
GSTO1 counter = inhibitors of recombinant GSTO1, primary screen, counter-screen for RBBP9 inhibitor project, biochemical, fluorescence polarization | activity-based probe fluorescence polarization | inhibition, % at 5.96 µM | 1.1% of 300,000 active | AID 1974, 2009;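 active = inhibition above the campaign mean inhibition plus 3 SD, cut at about 35% in these data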;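 also: 0% = GSTO1-1 with DMSO and 100% = wells lacking GSTO1-1 enzyme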
Target sequence (P78417 whole entry, looked up): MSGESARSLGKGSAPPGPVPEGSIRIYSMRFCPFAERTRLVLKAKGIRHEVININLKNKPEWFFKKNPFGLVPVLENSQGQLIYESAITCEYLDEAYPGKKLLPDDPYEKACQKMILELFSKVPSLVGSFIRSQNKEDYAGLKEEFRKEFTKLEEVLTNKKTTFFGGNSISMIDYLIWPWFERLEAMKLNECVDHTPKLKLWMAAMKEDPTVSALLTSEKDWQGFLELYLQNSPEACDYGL
PAD4 inh = human PAD4 inhibitors, primary screen, biochemical, fluorescence polarization, 1536-well format | recombinant PAD4, RCA probe fluorescence polarization | inhibition, % at 6.36 µM | 0.41% of 330,000 active;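 active = percent inhibition above a cutoff equal to the mean of all tested compounds plus 3 SD, cut at about 15% in these data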;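 also: 0% = PAD4 with RCA probe and DMSO and 100% = probe without PAD4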
PRMT1 inh = PRMT1 methyltransferase inhibitors, primary screen, biochemical, fluorescence polarization | Protein arginine N-methyltransferase 1 (Homo sapiens), Q99873 | 1.3% of 370,000 active | recombinant PRMT1, activity-based probe fluorescence polarization | inhibition, % at 2.79 µM | AID 652257, 2013;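 active = inhibition above about 21% made by adding two undisclosed values, limit read from the data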
eLon inh = inhibitors of E. coli Lon protease, primary screen, biochemical, fluorescence polarization; P0A9M0; purified E. coli Lon protease; inhibition, % at 7.94 µM; 0.42% of 360,000 active; AID 602123, 2011; in the data active = inhibition above about 13%, passing the limit was not always enough;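 also: 0% = enzyme with probe and DMSO and 100% = no enzyme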
GSTO1 inh conf = GSTO1 inhibitor hit confirmation, counter-screen for RBBP9 inhibitor project, biochemical, fluorescence polarization, triplicate. shares compounds with GSTO1 counter. recombinant GSTO1, probe fluorescence polarization. inhibition, % at 5.96 µM. 54% of 2,400 active;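 active = inhibition above the primary screen's cutoff, its mean inhibition plus 3 SD, cut at about 35% in these data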;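 also: loss of polarization as inhibitors block binding of rhodamine sulfonate ester activity probe; 0% = GSTO1 with DMSO and 100% = wells lacking GSTO1 enzyme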
GSTO1 ABPP inh = inhibitors of purified human GSTO1, late-stage follow-up, biochemical, gel ABPP, SE-Rh probe, percent inhibition. shares compounds with GSTO1 counter. recombinant GSTO1, gel ABPP SE-Rh probe fluorescence. inhibition, % at 1 µM. 30% of 130 active. AID 463110, 2010;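 active = inhibition of the enzyme GSTO1 above about 75%, limit read from the data; inactive = inhibition below that limit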
PAD4 confirm = human PAD4 inhibitors, confirmation, biochemical, fluorescence polarization; shares compounds with PAD4 inh; recombinant PAD4, RCA probe fluorescence polarization; inhibition, % at 6.36 µM; 28% of 1,200 active; AID 488796, 2010;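 active = mean inhibition across replicates above the hit cutoff set by the earlier primary screen, cut at about 15% in these data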;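 also: inhibitors block active-site labeling by the probe so polarization falls; 0% = PAD4 with probe and DMSO and 100% = probe without PAD4 enzyme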
Active calls of the source: *; . = no result given; + = active, no number; ! = not confirmed by another sample. The list is not random: actives were taken first. Their share in the collection is about 2.5%.

SMILES	TDP2 inh	GSTO1 counter	PAD4 inh	PRMT1 inh	eLon inh	GSTO1 inh conf	PAD4 confirm	others
C[C@H](CO)N1C[C@H](C)[C@H](CN(C)C(=O)Nc2cccc(Oc3ccccn3)c2)OCc2cnnn2CCCC1=O	-9.6	.	.	-1.8	-2.0	.	.
CC(=O)NC1=C(Nc2ccc(N(C)C)cc2)C(=O)c2ccccc2C1=O	-5.8	46.3*	17.5*	-0.6	-3.6	4.5	-7.1
Cc1nn(-c2ccccc2)c2[nH]c(=O)c(CNc3ccc(N4CCOCC4)cc3)cc12	13.5	38.7*	20.4*	-0.6	-3.6	0.0	3.3
Cc1cc2c(NC(=O)CC(C)(C)CC(=O)O)cccc2nn1	17.2	42.5*	-0.5	-2.6	3.2	6.7	.
CCN(CC)S(=O)(=O)c1ccc(C)c(NS(=O)(=O)c2cc(/C=C/C(=O)O)cc(OC)c2OC)c1	20.1	39.0*	52.6*	-2.5	5.6	24.3	-10.4
Nc1c(C(=O)NCc2ccc3c(c2)OCO3)c2nc3ccccc3nc2n1CCCN1CCOCC1	-5.1	50.0*	-14.6	1.9	-14.8	-3.8	.
Cc1ccccc1NC(=O)N(C)[C@H]1C[C@H]2c3[nH]c4c(-c5ccccc5)cccc4c3CCN2C[C@H]1[C@H](C)O	2.0	.	.	1.5	.	.	.
CCn1c(C)nnc1SCC(=O)Nc1cccc(C(F)(F)F)c1	-8.1	4.2	-1.6	-0.1	-4.7	.	.
CCCn1nc([N+](=O)[O-])c(C(C#N)c2nc3ccccc3s2)c(Cl)c1=O (stereo unspecified)	3.6	66.0*	19.1*	28.1*	13.2	44.4*	22.7*
O=[N+]([O-])c1cc2cccnc2c2ncccc12	-2.8	14.7	-7.1	-1.1	-2.9	.	.
N#C/C(=C\c1c(N2CCC(C(N)=O)CC2)nc2ccccn2c1=O)C(=O)NCc1ccco1	-6.5	45.0*	0.8	4.7	-3.4	7.7	.
COc1ccc(S(=O)(=O)N(C)C[C@H]2Oc3c(NC(=O)c4ccncc4)cccc3C(=O)N([C@H](C)CO)C[C@@H]2C)cc1	1.4	.	1.4	-0.8	-8.5	.	.
O=C(CCl)N(c1ccc(Cl)cc1)c1c[nH]c2ccccc12	9.5	71.6*	16.6*	-0.3	6.2	82.2*	33.8*	GSTO1 ABPP inh=63.0
CC1CCC2(CCC(=O)N2CCCO)CC1 (stereo unspecified)	1.0	.	.	1.9	.	.	.
CCc1cc(SC#N)cc(C)c1NC(=O)CCl	-9.6	72.4*	20.6*	30.7*	-3.2	74.5*	2.1
O=C1NCCCC2c3cc(O)c4ccccc4c3OC12N1CCCCC1 (stereo unspecified)	56.7*	80.6*	33.6*	15.2	.	.	.
Nc1c(Cl)ncnc1N/N=C/c1cccc(O)c1	-1.8	45.1*	-4.2	20.6	-2.0	9.3	.
CN(Cc1ccc(Cl)s1)C(=O)CCl	-8.6	91.6*	3.1	-2.7	-10.4	104.0*	.	GSTO1 ABPP inh=70.0
Oc1ccc(N=Cc2ccc(-c3cccs3)s2)cc1	8.5	81.7*	17.7*	37.8*	-2.1	6.1	6.9
CN1CCC(NC(=O)c2cccc(Oc3ccccc3)c2)CC1	-7.8	63.5*	-1.5	-0.2	-1.6	5.9	.
CNC1=C(N(C(C)=O)c2ccc(Br)cc2)C(=O)c2ccccc2C1=O	52.7*	72.6*	46.7*	-2.3	4.7	63.3*	16.1*
O=C(NC1CC1)C(=O)c1c[nH]c2ccccc12	3.6	3.5	1.6	0.3	-3.9	.	.
COc1cccc2cc(-c3nc(-c4cccs4)cs3)c(=O)oc12	4.7	-3.5	-7.4	10.8	-10.6	.	.
COc1ccccc1N1CCN(C(=O)c2cccc(C(=O)N3CCN(c4ccccc4OC)CC3)c2)CC1	0.5	4.6	-7.7	-3.4	6.3	.	.
O=C(Cc1cc(=O)[nH][nH]1)N/N=C/c1c(Cl)cccc1Cl	10.1	52.0*	20.0*!	0.0	-8.5	1.5	-4.6
SMILES	TDP2 inh	GSTO1 counter	PAD4 inh	PRMT1 inh	eLon inh	GSTO1 inh conf	PAD4 confirm	others
CC(=O)N/N=C/c1cc(C)n(-c2ccc(Br)cc2)c1C	5.4	2.5	-2.4	-0.1	-5.0	.	.
COc1cccc2c1C(=O)c1c(O)c3c(c(O)c1C2=O)C[C@@](O)(C(=O)CO)C[C@@H]3O[C@H]1C[C@H](N)[C@@H](O)[C@H](C)O1	.	44.3*	56.2*	.	+	33.3	64.4*
CCN(CC)C(=O)c1cc([N+](=O)[O-])cc2c1-c1ccc([N+](=O)[O-])cc1C2=C(C#N)C#N	-0.2	38.0*	-2.9	2.6	2.6	24.8	.
Clc1ccc(-n2cc(-c3ccc(Br)cc3)[n+]3c2CCCCC3)cc1	-10.1	1.4	3.0	-5.5	-8.8	.	.
COC(=O)c1nc2n(n1)C(c1cccc(Cl)c1)C1=C(CCCC1=O)N2 (stereo unspecified)	-2.8	4.2	3.6	1.6	-5.3	.	.
COC(=O)[C@]12C[C@H](CC(=O)N3CCSCC3)C(=O)N(Cc3ccc(Cl)cc3Cl)C1=C[C@H](C(C)(C)C)O[C@@H]2C	-2.3	.	.	2.2	.	.	.
CC(C)c1cc2c(c(O)c1O)[C@@]13CCCC(C)(C)C1CC2OC3=O (stereo partly specified)	-3.9	40.6*	4.3	36.3*	3.9	8.1	.
CCc1c(O)nc(SCC(=O)Nc2ccccc2OC)n(-c2ccccc2C)c1=O	-0.6	-4.9	-9.4	16.3	5.3	.	.
CN[C@H]1C[C@H]2c3[nH]c4cccc(-c5ccc6c(c5)OCO6)c4c3CCN2C[C@H]1[C@H](C)O	4.0	.	.	0.4	.	.	.
COc1cc(Cn2c(N)c(C#N)c3nc4ccccc4nc32)cc(OC)c1	-11.8	13.5	-14.8	0.8	-1.7	.	.
COc1ccccc1NC1=C(N2CCCCC2)C(=O)c2ccccc2C1=O	.	73.5*	37.5*	.	7.7	54.2*	1.6
NC(=S)N/N=C/c1coc2ccc(O)cc2c1=O	-1.4	66.6*	3.0	5.5	-8.7	12.4	.
O=C1C(Cl)=C(N2CCN(c3ccccc3[N+](=O)[O-])CC2)C(=O)c2ccccc21	61.9*	82.2*	28.9*	6.4	6.7	87.8*	8.1
S=C(NCC1CCCO1)N1CCN(c2ccccc2)CC1 (stereo unspecified)	8.3	1.9	-1.9	-2.0	1.5	.	.
O=C(CCc1nc(-c2ccc(F)cc2)no1)Nc1cccc(C(=O)NC2CC2)c1	-1.3	.	-3.7	0.2	-6.9	.	.
CC(=O)NC(=S)c1c(N)n(Cc2ccccc2)c(=O)n(C)c1=O	.	0.9	4.3	.	.	.	.
O=C(CC(Sc1ccc(Br)cc1)C(=O)O)c1ccc(Br)cc1 (stereo unspecified)	.	-6.1	6.0	.	.	.	.
